Results taken from ChEMBL document CHEMBL2203218, “Evaluation of [(11)C]N-Methyl Lansoprazole as a Radiopharmaceutical for PET Imaging of Tau Neurofibrillary Tangles” (ACS Med Chem Lett, 2012).

Experiments:
[1] = Drug uptake in human globus pallidus using bielschowsky staining by autoradiography analysis; assay type: ADME, tissue-based
Procedure, shortened: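 PSP patient brain blocks were cut into 20 μm cryostat sections on slides and incubated with tracer for 10 min. Slides were washed, dried and exposed to film for 5 min. The same slides were then stained by modified Bielschowsky staining to locate tau NFTs for colocalization.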

Brain [2] = test: Biodistribution in iv dosed Sprague-Dawley rat brain after 5 to 60 mins by gamma counting; assay type: ADME, organism-based; conditions: in vivo
Procedure, shortened: (§1)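 Tracer reconstituted in ethanolic saline and injected via tail vein into anesthetized Sprague-Dawley rats (three per time point). Rats were allowed to wake, then reanesthetized and sacrificed at 5, 30 and 60 min postinjection for tissue distribution.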

[3] = Octanol-water partition coefficient, log P of the compound; assay type: physicochemical
Kidney = test: Biodistribution in iv dosed Sprague-Dawley rat kidney after 5 to 60 mins by gamma counting; assay type: ADME, organism-based; conditions: in vivo; procedure, shortened: as §1
Liver = test: Biodistribution in iv dosed Sprague-Dawley rat liver after 5 to 60 mins by gamma counting; assay type: ADME, organism-based; conditions: in vivo; procedure, shortened: as §1
Brain [4] = test: Drug uptake in human Tau expressing Sprague-Dawley rat brain at 1 to 10 mCi by autoradiography analysis; assay type: ADME, tissue-based; conditions: in vivo
Brain [5] = test: Drug uptake in rhesus monkey brain at 5.4 mCi, iv at 3 mins by MicroPET analysis; assay type: ADME, organism-based, Macaca mulatta; conditions: in vivo, 0.05 h
Brain [6] = test: Drug uptake in wild type Sprague-Dawley rat brain at 1 to 10 mCi by autoradiography analysis; assay type: ADME, tissue-based; conditions: in vivo
Rattus norvegicus = test: Metabolic stability in anesthetized iv dosed Sprague-Dawley rat […] and HPLC analysis; assay type: ADME, organism-based; conditions: in vivo, in the assay text read “5 to 30 mins” for “5 to 60 mins”
Procedure, shortened: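 Sprague-Dawley rats, anesthetized, received tracer via tail vein (three per time point). They were allowed to wake, then reanesthetized and sacrificed at 5, 15 and 30 min. Blood collected at each time was centrifuged, and the plasma was analyzed by HPLC and radio-TLC for parent and radioactive metabolites.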

Hippocampus = test: Drug uptake in human Tau expressing Sprague-Dawley rat hippocampus at 1 to 10 mCi by autoradiography analysis relative to wild type Sprague-Dawley rat brain; assay type: ADME, tissue-based; conditions: in vivo
Brain [7] = test: Drug uptake in Sprague-Dawley rat brain at 0.95 mCi, iv after 60 mins by MicroPET analysis; assay type: ADME, organism-based; conditions: in vivo, 1 h
[8] = biological target: Microtubule-associated protein tau (Homo sapiens, UniProt P10636); test: Binding affinity to heparin induced human Tau 441 at 50 pM to 500 nM after 30 mins
Cortex = test: Drug uptake in human Tau expressing Sprague-Dawley rat cortex at 1 to 10 mCi by autoradiography analysis relative to wild type Sprague-Dawley rat brain; assay type: ADME, tissue-based; conditions: in vivo
Brain [9] = test: Drug uptake in rhesus monkey brain at 5.4 mCi, iv after 3 mins by MicroPET analysis; assay type: ADME, organism-based, Macaca mulatta; conditions: in vivo, 0.05 h

Chain of Microtubule-associated protein tau (P10636 whole entry): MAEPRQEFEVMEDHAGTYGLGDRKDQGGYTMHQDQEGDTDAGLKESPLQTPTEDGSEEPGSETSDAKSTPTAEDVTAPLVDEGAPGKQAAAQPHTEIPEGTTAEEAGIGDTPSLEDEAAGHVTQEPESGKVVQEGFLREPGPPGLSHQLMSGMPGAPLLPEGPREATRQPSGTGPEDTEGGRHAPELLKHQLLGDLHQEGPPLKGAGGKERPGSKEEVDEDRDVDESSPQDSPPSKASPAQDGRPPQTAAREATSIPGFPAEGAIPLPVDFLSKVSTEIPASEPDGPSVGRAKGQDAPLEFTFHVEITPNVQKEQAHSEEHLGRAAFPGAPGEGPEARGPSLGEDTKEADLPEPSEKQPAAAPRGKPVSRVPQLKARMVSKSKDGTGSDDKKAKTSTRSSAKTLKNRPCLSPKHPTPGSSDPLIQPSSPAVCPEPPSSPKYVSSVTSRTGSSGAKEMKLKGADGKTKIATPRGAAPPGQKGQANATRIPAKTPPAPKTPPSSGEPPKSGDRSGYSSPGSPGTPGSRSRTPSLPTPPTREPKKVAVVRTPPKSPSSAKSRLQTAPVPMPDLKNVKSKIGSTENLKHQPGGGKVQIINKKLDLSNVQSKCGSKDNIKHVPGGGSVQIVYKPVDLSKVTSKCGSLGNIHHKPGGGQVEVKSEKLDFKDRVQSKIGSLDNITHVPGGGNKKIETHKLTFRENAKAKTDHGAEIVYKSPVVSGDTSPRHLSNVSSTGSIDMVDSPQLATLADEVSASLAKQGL

Q: Which Drug uptake [1] does the source give for `Cc1c(OCC(F)(F)F)ccnc1C[S+]([O-])c1nc2ccccc2n1[11CH3]` (stereo unspecified) here?
A: The Drug uptake was “Active”.

Q: What about the Drug uptake (Brain [2]) of the same compound?
A: Its Drug uptake is “Not Active”.

Q: And the logP [3]?
A: Its logP is 2.18.

Q: What about the Drug uptake (Kidney) of the same compound?
A: Its Drug uptake is “Active”.

Q: And the Drug uptake (Liver)?
A: The Drug uptake was “Active”.

Q: And the Drug uptake (Brain [4])?
A: Its Drug uptake is “Active”.

Q: And the Drug uptake (Brain [5])?
A: The Drug uptake was 1600 nCi/cc.

Q: What about the Drug uptake (Brain [6]) of the same compound?
A: Its Drug uptake is “Active”.

Q: And the Stability (Rattus norvegicus)?
A: Its Stability is “Unstable”.

Q: What about the Drug uptake (Hippocampus) of the same compound?
A: Its Drug uptake is 4%.

Q: And the Drug uptake (Brain [7])?
A: The Drug uptake was “Not Active”.

Q: And the Kd [8]?
A: The Kd was 0.7 nM.

Q: And the Drug uptake (Cortex)?
A: Its Drug uptake is 12%.

Q: What about the Drug uptake (Brain [9]) of the same compound?
A: The Drug uptake was 500 nCi/cc.

Q: For `Cc1c(OCC(F)(F)F)ccnc1C[S+]([O-])c1nc2ccccc2n1C` (stereo unspecified), which Bmax ([8]; tested as the 11C-labelled form) is on record?
A: The Bmax was 0.214 fmol/µg.

Q: Which Ki [8] does the source give for `Cc1c(OCC(F)(F)F)ccnc1C[S+]([O-])c1nc2ccccc2[nH]1` (stereo unspecified) [LANSOPRAZOLE] here?
A: The Ki was 2.5 nM.
